Screening data (PubChem BioAssay)
STAT3 act = increases IL-6 driven STAT3 reporter signal; activation (% of control), % at 5.6 µM; hit rate 0.91% among 190,000; U3A cells, IL-6 STAT3-luciferase reporter, luminescence; 100% = signal with IL-6 EC80 alone; AID 871;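 active = activation above the screen-wide mean of compound activation plus 3 SD, cut at about 130% in these data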;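 note: 0% = background luminescence of wells with medium and substrate only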
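Test system: human U3A cells carrying STAT3-luciferase construct; control set: IL-6-only wells as 100% reference; timing: compound pre-incubation 1 h before IL-6, then 6 h stimulation at 37 °C; also added: IL-6 stimulus at 33 ng/mL final; evaluation: % activation versus median of IL-6-stimulated wells; detection: reporter luminescence signal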
thrombin 1536 = blocks human thrombin protease activity; alpha-thrombin, Boc-VPR-AMC fluorogenic substrate cleavage; inhibition, % at 5 µM; hit rate 0.26% among 220,000; AID 1046;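 active = inhibition at or above 40%; inactive = inhibition below 40%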;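 note: 0% = enzyme with no compound and 100% = wells without enzyme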
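Test system: human alpha-thrombin protein / Dosing: one concentration per compound, 5 µM, with 0.2% DMSO / Medium: pH 7.5 Tris-saline with Tween 20 / Benchmarks: no-compound enzyme wells and no-enzyme blanks / Read-out basis: percent inhibition of thrombin substrate cleavage / Timing: reaction at room temperature / Measured by: fluorescence, ex 355 nm, em 460 nm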
FXIIa inh = factor XIIa (human) inhibition. purified FXIIa, Boc-QGR-AMC fluorogenic substrate, 2 h. inhibition, % at 5 µM. hit rate 0.3% among 220,000. P00748; in the data active = inhibition above about 40%;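 note: 0% = enzyme with no compound and 100% = blank without enzyme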
FXIa inh = blocks human coagulation factor XIa protease activity. inhibition, % at 5 µM. purified FXIa, Boc-Glu-Ala-Arg-AMC fluorogenic substrate. AID 798. hit rate 0.14% among 220,000;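 active = inhibition of at least 40%; inactive = inhibition below 40%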;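 note: fluorescence of freed AMC excited at 355 nm; 0% = enzyme without compound and 100% = no enzyme blank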
KLK5 inh = kallikrein 5 (human) inhibition; recombinant hK5, fluorogenic AMC substrate cleavage; Q9Y337; inhibition, % at 5 µM; AID 873; hit rate 0.59% among 210,000;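 active = inhibition of 40% or more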;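 note: 0% = enzyme controls without compound and 100% = no-enzyme blanks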
Target sequence (Q9Y337 67-293 limits assumed): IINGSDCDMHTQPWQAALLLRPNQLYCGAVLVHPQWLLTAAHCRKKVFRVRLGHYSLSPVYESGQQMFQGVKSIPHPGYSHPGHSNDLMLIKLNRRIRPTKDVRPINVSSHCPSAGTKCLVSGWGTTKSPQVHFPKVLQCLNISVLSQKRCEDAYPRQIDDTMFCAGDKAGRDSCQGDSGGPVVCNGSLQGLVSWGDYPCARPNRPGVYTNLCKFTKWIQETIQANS
AHR activator = activates the human aryl hydrocarbon receptor | hit rate 2.5% among 320,000 | AID 2796 | activation, % at 5 µM | AHR-responsive luciferase reporter cells, luminescence | P35869; in the data active = activation above about 47%;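 note: 0% = vehicle wells and 100% = reference agonist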
* = called active by the depositor; . = no result shown. A selection: hits, their analogues and other compounds. The true share with any hit is near 3.5%.

SMILES	STAT3 act	thrombin 1536	FXIIa inh	FXIa inh	KLK5 inh	AHR activator
COc1cc(NC(N)=S)c(OC)cc1Cl	.	-1	4	7	3	-1
Cc1cc(C)c(S(=O)(=O)/N=C2/C=C(Sc3ncn[nH]3)C(=O)c3ccccc32)cc1C	143*	-1	11	-4	-74	43
Cn1c(Cn2c(=O)sc3ccccc32)nnc1SCC(=O)NCc1ccc2c(c1)OCO2	108	2	13	7	-3	0
Cc1ccc(-n2nc3c(c2NC(=O)c2ccc(F)c(F)c2)CS(=O)(=O)C3)cc1	.	.	.	.	.	0
CCN1CCN(CC(=O)n2c3c(c4ccccc42)CC(C)CC3)CC1 (stereo unspecified)	92	-4	12	1	2	13
Cc1cccc(C)c1OCCCN1CCCC1	102	1	15	6	4	2
CN1/C(=C\C(=O)COc2ccc3c(c2)OCO3)C(C)(C)c2ccccc21	100	-3	-1	3	5	56*
O=C(NCC1CCCO1)C(c1cccnc1)N(C(=O)Cc1cccs1)c1ccccc1 (stereo unspecified)	108	2	7	-3	41*	5
Cc1sc(NC(=O)C2=COCCO2)nc1-c1ccc(F)cc1	.	.	.	.	.	52*
O=C(Nc1cc(Cl)ccc1-n1cncn1)c1cncc(Br)c1	.	.	.	.	.	28
Cc1ccc(/C=C/C(=O)Nc2cccc(S(=O)(=O)N3CCOCC3)c2)o1	105	40	7	-5	72*	59*
O=C(Nc1nccs1)c1cc(N2CCOCC2)nc2ccccc12	121	4	10	4	-5	76*
Cc1cccc(/C(N)=N/OC(=O)c2ccc(Br)o2)c1	117	27	20	5	20	71*
O=C(NNC(=S)Nc1ccccc1)NNC(=S)Nc1ccccc1	104	5	6	-1	-12	4
COc1cc(NC(=O)C2C3C=CC(C3)C2C(=O)O)ccc1NC(=O)c1ccccc1 (stereo unspecified)	.	.	.	.	.	56*
Cc1cc(C)nc(S/C=C/C(=O)c2ccccc2F)n1	.	-8	4	-3	-5	-3
CNc1cc(CSc2ccc(Cl)cc2)nc(C)n1	106	-3	-2	1	-2	68*
Cc1nn(C)c(C(=O)Nc2ccc(Cl)c([N+](=O)[O-])c2)c1Cl	100	-7	2	0	-14	48*
O=C(C1=C[C@@H]2[C@H]3C(=O)N(c4ccc(Cl)cc4)C(=O)[C@H]3[C@@H](C(=O)c3ccc(Cl)cc3)N2C=C1)c1ccccc1	113	-18	7	3	1	50*
COc1cccc(CSc2ccc(S(=O)(=O)N3CCOCC3)cc2C(=O)NCC2CCCO2)c1OC (stereo unspecified)	102	-4	5	-2	.	2
CCCCN(C(=O)CSc1nnc(-c2ccccc2)o1)c1c(N)n(CCC)c(=O)[nH]c1=O	.	.	.	.	.	1
CCOC(=O)C1=C(C)NC(SCC(=O)Nc2cc(C)on2)=C(C#N)C1c1cccs1 (stereo unspecified)	86	4	18	5	-1	1
O=C(NC(=S)Nc1cc([N+](=O)[O-])ccc1Cl)c1ccccc1	124	-6	-29	-7	-9	71*
CC(OC(=O)CC1CCCCC1)C(=O)Nc1ccc(F)cc1 (stereo unspecified)	.	.	.	.	.	-2
CN(C)c1ccc(/C=C2\Oc3ccc(C#Cc4cccc(N)c4)cc3C2=O)cc1	.	.	.	.	.	11
SMILES	STAT3 act	thrombin 1536	FXIIa inh	FXIa inh	KLK5 inh	AHR activator
CCn1c(C)nc2cc(C(=O)NNC(=S)Nc3ccc(C)cc3)ccc21	.	43*	51*	31	17	-3
COc1ccc2c(-c3cccnc3)cc(=O)[nH]c2c1	99	-6	5	-5	-13	78*
CC1(C)C(=O)Nc2ccccc2N1C(=O)COC(=O)COc1ccc(C#N)cc1	.	.	.	.	.	0
CCC1(N(C(C)=O)c2ccc(OC)cc2)C(=O)c2ccccc2C1=O	100	-11	1	-4	-18	0
Cc1ccc(NC(=O)CCCNC(=O)c2ccc(Cl)cc2)nc1	.	.	.	.	.	-3
COc1cc2c(cc1OC)/C(=C/C(=O)c1ccc(F)cc1)NCC2	.	.	.	.	.	41
O=C(Nc1ccc(O)c(-c2nc3ccccc3s2)c1)C1=COCCO1	90	-2	10	-1	-6	50*
O=C(CCCSc1nnnn1-c1ccccc1)c1ccc(F)cc1	93	5	16	7	2	.
C/C(=N\NC(=O)c1nnn(-c2nonc2N)c1-c1cccs1)c1cccnc1	.	.	.	.	.	63*
COc1ccc(CCNC(=O)c2cccnc2)cc1	100	4	18	7	-3	0
